Experimental data as given in the M2OR odorant receptor database.
Substitutions are numbered along the chain they refer to.

Experiments:
Details in all cases: stereoisomer not certain
OR2T34 (Homo sapiens) = molecular target: T1, OR2T34 (Homo sapiens) (UniProt Q8NGX1)
T1 sequence (whole entry): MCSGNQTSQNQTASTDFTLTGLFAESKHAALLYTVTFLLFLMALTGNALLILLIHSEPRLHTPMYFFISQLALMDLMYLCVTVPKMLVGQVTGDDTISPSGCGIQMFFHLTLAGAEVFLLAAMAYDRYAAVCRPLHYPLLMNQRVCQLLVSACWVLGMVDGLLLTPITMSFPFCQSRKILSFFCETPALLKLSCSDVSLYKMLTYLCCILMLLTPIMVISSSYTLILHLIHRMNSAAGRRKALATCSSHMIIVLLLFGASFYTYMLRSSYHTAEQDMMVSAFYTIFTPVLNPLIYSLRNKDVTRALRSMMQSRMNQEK
Method in brief: (§1)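 Values were gathered from published papers (main text and supplementary material), with extra details requested from the original authors when needed, and checked for typos and inconsistencies. Each receptor–molecule pair is called responsive (active) if the original authors judged the measured signal statistically different from baseline, and non-responsive (inactive) otherwise. Assay methods varied by source, often transient mammalian cell-line luciferase assays. Recorded details include cell line, G-protein, co-transfected protein and tags.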

OR2T4 (Homo sapiens) = molecular target: T2, OR2T4 (Homo sapiens) (UniProt Q8NH00)
T2 sequence (whole entry): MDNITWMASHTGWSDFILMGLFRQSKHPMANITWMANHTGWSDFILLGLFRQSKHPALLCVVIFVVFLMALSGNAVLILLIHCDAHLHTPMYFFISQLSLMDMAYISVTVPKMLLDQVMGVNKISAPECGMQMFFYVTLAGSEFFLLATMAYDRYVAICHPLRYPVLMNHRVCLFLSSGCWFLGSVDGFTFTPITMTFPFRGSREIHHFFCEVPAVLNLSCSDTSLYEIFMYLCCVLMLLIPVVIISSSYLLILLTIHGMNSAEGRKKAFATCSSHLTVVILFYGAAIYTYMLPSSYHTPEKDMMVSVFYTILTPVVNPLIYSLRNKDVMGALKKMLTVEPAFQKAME
Method in brief: as §1

OR2T11 (Homo sapiens) = molecular target: T3, OR2T11 (Homo sapiens) (UniProt Q8NH01)
T3 sequence (whole entry): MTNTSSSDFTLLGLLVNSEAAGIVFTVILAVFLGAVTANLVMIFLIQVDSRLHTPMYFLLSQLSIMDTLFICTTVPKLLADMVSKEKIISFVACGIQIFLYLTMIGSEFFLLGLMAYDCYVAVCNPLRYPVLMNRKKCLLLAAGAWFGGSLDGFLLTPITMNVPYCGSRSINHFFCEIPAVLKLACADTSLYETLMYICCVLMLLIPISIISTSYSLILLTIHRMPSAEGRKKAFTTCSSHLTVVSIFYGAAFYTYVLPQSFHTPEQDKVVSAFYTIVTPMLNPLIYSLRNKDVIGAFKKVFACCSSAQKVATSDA
Method in brief: as §1

OR2T12 (Homo sapiens) = molecular target: T4, OR2T12 (Homo sapiens) (UniProt Q8NG77)
T4 sequence (whole entry): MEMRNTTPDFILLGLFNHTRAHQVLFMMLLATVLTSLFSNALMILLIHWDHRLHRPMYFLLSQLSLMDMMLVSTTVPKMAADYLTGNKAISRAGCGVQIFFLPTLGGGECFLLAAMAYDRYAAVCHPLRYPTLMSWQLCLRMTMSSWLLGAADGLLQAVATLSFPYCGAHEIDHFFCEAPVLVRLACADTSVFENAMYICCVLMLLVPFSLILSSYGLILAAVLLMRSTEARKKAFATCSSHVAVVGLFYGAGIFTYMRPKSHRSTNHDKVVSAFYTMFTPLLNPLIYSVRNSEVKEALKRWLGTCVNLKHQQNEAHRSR
Method in brief: as §1

OR2T2 (Homo sapiens) = molecular target: T5, OR2T2 (Homo sapiens) (UniProt Q6IF00)
T5 sequence (whole entry): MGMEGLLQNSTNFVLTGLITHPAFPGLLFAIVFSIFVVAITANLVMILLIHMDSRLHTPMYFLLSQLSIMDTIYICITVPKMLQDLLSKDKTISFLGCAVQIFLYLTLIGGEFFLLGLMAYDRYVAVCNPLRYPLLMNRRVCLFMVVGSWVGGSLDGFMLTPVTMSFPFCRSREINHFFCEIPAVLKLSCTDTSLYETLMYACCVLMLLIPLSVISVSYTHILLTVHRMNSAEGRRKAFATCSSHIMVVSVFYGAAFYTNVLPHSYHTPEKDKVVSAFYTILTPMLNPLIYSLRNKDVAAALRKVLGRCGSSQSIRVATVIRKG
Method in brief: as §1

OR2T2 L104F L262Q = test system: T6, OR2T2 L104F L262Q
T6 sequence (whole entry): T5 sequence (whole entry) with L104F, L262Q
Method in brief: as §1

OR2T2 L104F = test system: T7, OR2T2 L104F
T7 sequence (whole entry): T5 sequence (whole entry) with L104F
Method in brief: as §1

OR2T2 Q313H = test system: T8, OR2T2 Q313H
T8 sequence (whole entry): T5 sequence (whole entry) with Q313H
Method in brief: as §1

OR2T27 (Homo sapiens) = molecular target: T9, OR2T27 (Homo sapiens) (UniProt Q8NH04)
T9 sequence (whole entry): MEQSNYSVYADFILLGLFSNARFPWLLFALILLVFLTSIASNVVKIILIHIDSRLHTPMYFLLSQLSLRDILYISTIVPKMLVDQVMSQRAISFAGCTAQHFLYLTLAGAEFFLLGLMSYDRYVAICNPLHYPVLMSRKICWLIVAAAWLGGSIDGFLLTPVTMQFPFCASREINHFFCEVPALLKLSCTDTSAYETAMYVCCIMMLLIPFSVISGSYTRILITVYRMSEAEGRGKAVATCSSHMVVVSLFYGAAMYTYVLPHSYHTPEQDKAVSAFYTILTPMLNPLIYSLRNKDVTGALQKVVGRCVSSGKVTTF
Method in brief: as §1

OR2T29 (Homo sapiens) = molecular target: T10, OR2T29 (Homo sapiens) (UniProt Q8NH02)
T10 sequence (whole entry): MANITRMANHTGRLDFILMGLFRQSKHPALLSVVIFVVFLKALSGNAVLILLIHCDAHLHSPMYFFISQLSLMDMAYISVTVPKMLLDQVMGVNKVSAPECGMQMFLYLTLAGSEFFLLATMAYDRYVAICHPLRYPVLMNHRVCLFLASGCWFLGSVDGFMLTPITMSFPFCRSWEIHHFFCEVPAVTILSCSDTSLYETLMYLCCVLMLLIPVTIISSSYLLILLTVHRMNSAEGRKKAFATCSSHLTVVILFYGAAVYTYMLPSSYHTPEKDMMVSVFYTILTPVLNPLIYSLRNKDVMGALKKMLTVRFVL
Method in brief: as §1

OR2T3 (Homo sapiens) = molecular target: T11, OR2T3 (Homo sapiens) (UniProt Q8NH03)
T11 sequence (whole entry): T1 sequence (whole entry) with H109Y, M202T, T204M, T214A, R239H, R267P
Method in brief: as §1

OR2T3 L256F = test system: T12, OR2T3 L256F
T12 sequence (whole entry): T1 sequence (whole entry) with H109Y, M202T, T204M, T214A, R239H, L256F, R267P
Method in brief: as §1

OR2T3 R298C = test system: T13, OR2T3 R298C
T13 sequence (whole entry): T1 sequence (whole entry) with H109Y, M202T, T204M, T214A, R239H, R267P, R298C
Method in brief: as §1

OR2T3 Y109H = test system: T14, OR2T3 Y109H
T14 sequence (whole entry): T1 sequence (whole entry) with M202T, T204M, T214A, R239H, R267P
Method in brief: as §1

OR2T33 (Homo sapiens) = molecular target: T15, OR2T33 (Homo sapiens) (UniProt Q8NG76)
T15 sequence (whole entry): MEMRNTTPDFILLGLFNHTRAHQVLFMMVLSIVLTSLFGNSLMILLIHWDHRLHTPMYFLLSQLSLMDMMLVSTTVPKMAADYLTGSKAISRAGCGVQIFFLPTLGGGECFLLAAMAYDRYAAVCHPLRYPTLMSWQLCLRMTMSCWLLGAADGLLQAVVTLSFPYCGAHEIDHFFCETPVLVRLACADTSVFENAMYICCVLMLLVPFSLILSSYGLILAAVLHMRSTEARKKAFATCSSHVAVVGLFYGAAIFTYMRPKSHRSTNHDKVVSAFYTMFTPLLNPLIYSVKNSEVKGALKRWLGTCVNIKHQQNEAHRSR
Method in brief: as §1

OR2T35 (Homo sapiens) = molecular target: T16, OR2T35 (Homo sapiens) (UniProt Q8NGX2)
T16 sequence (whole entry): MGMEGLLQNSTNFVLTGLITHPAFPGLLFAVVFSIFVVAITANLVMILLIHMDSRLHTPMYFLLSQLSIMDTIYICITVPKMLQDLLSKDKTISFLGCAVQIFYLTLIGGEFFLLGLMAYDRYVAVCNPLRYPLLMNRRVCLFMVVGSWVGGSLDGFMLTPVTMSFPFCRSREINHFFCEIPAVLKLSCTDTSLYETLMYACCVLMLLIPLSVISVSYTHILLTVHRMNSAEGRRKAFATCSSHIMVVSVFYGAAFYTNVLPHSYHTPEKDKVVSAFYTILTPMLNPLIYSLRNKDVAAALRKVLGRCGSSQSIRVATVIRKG
Method in brief: as §1

OR2T5 (Homo sapiens) = molecular target: T17, OR2T5 (Homo sapiens) (UniProt Q6IEZ7)
T17 sequence (whole entry): T10 sequence (whole entry) with R13K, Q24R
Method in brief: as §1

OR2T5 K13R K41M G45E = test system: T18, OR2T5 K13R K41M G45E
T18 sequence (whole entry): T10 sequence (whole entry) with Q24R, K41M, G45E
Method in brief: as §1

OR2T5 K13R L134F = test system: T19, OR2T5 K13R L134F
T19 sequence (whole entry): T10 sequence (whole entry) with Q24R, L134F
Method in brief: as §1

OR2T6 (Homo sapiens) = molecular target: T20, OR2T6 (Homo sapiens) (UniProt Q8NHC8)
T20 sequence (whole entry): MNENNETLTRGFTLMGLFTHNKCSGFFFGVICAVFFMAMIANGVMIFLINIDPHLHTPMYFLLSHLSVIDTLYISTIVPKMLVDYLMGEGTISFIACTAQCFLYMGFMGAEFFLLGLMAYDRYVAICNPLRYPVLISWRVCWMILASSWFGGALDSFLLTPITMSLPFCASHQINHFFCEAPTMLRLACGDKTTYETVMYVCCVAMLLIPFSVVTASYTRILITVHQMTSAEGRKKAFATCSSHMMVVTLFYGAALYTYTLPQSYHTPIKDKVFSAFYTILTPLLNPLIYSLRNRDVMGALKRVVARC
Method in brief: as §1

Structure (SMILES): C=CCOC(=O)COCCC(C)C
- odorant receptor agonist call (OR2T34 (Homo sapiens)): inactive

Structure (SMILES): C=CC(C)(CCC=C(C)C)OC(C)=O (stereo unspecified)
- odorant receptor agonist call (OR2T34 (Homo sapiens)): inactive

Structure (SMILES): CC1=CCC2CC1C2(C)C (stereo unspecified)
- odorant receptor agonist call (OR2T34 (Homo sapiens)): inactive
- odorant receptor agonist call (OR2T4 (Homo sapiens)): active

Structure (SMILES): CC1=C(O)C(=O)OC1C (stereo unspecified)
- odorant receptor agonist call (OR2T11 (Homo sapiens)): inactive
- odorant receptor agonist call (OR2T12 (Homo sapiens)): inactive
- odorant receptor agonist call (OR2T2 (Homo sapiens)): inactive
- odorant receptor agonist call (OR2T2 L104F L262Q): inactive
- odorant receptor agonist call (OR2T2 L104F): inactive
- odorant receptor agonist call (OR2T2 Q313H): inactive
- odorant receptor agonist call (OR2T27 (Homo sapiens)): inactive
- odorant receptor agonist call (OR2T29 (Homo sapiens)): inactive
- odorant receptor agonist call (OR2T3 (Homo sapiens)): inactive
- odorant receptor agonist call (OR2T3 L256F): inactive
- odorant receptor agonist call (OR2T3 R298C): inactive
- odorant receptor agonist call (OR2T3 Y109H): inactive
- odorant receptor agonist call (OR2T33 (Homo sapiens)): inactive
- odorant receptor agonist call (OR2T34 (Homo sapiens)): inactive
- odorant receptor agonist call (OR2T35 (Homo sapiens)): inactive
- odorant receptor agonist call (OR2T4 (Homo sapiens)): inactive
- odorant receptor agonist call (OR2T5 (Homo sapiens)): inactive
- odorant receptor agonist call (OR2T5 K13R K41M G45E): inactive
- odorant receptor agonist call (OR2T5 K13R L134F): inactive
- odorant receptor agonist call (OR2T6 (Homo sapiens)): inactive

Structure (SMILES): CC1CCCCCCCCCCCCC(=O)C1 (stereo unspecified)
- odorant receptor agonist call (OR2T11 (Homo sapiens)): inactive
- odorant receptor agonist call (OR2T12 (Homo sapiens)): inactive
- odorant receptor agonist call (OR2T2 (Homo sapiens)): inactive
- odorant receptor agonist call (OR2T27 (Homo sapiens)): inactive
- odorant receptor agonist call (OR2T29 (Homo sapiens)): inactive
- odorant receptor agonist call (OR2T3 (Homo sapiens)): inactive
- odorant receptor agonist call (OR2T33 (Homo sapiens)): inactive
- odorant receptor agonist call (OR2T34 (Homo sapiens)): inactive
- odorant receptor agonist call (OR2T35 (Homo sapiens)): inactive
- odorant receptor agonist call (OR2T4 (Homo sapiens)): inactive
- odorant receptor agonist call (OR2T5 (Homo sapiens)): inactive
- odorant receptor agonist call (OR2T6 (Homo sapiens)): inactive

Structure (SMILES): CC1=C(O)C(=O)C(C)O1 (stereo unspecified)
- odorant receptor agonist call (OR2T11 (Homo sapiens)): inactive
- odorant receptor agonist call (OR2T12 (Homo sapiens)): inactive
- odorant receptor agonist call (OR2T2 (Homo sapiens)): inactive
- odorant receptor agonist call (OR2T2 L104F L262Q): inactive
- odorant receptor agonist call (OR2T2 L104F): inactive
- odorant receptor agonist call (OR2T2 Q313H): inactive
- odorant receptor agonist call (OR2T27 (Homo sapiens)): inactive
- odorant receptor agonist call (OR2T29 (Homo sapiens)): inactive
- odorant receptor agonist call (OR2T3 (Homo sapiens)): inactive
- odorant receptor agonist call (OR2T3 L256F): inactive
- odorant receptor agonist call (OR2T3 R298C): inactive
- odorant receptor agonist call (OR2T3 Y109H): inactive
- odorant receptor agonist call (OR2T33 (Homo sapiens)): inactive
- odorant receptor agonist call (OR2T34 (Homo sapiens)): inactive
- odorant receptor agonist call (OR2T35 (Homo sapiens)): inactive
- odorant receptor agonist call (OR2T4 (Homo sapiens)): inactive
- odorant receptor agonist call (OR2T5 (Homo sapiens)): inactive
- odorant receptor agonist call (OR2T5 K13R K41M G45E): inactive
- odorant receptor agonist call (OR2T5 K13R L134F): inactive
- odorant receptor agonist call (OR2T6 (Homo sapiens)): inactive

Structure (SMILES): CCCC(C)C(=O)OCC (stereo unspecified)
- odorant receptor agonist call (OR2T34 (Homo sapiens)): inactive

Structure (SMILES): CC(C)=CCCC(C)=CCO
- odorant receptor agonist call (OR2T34 (Homo sapiens)): inactive
- odorant receptor agonist call (OR2T4 (Homo sapiens)): inactive

Structure (SMILES): CC(C)CCCC(C)(C)O
- odorant receptor agonist call (OR2T34 (Homo sapiens)): inactive

Structure (SMILES): CCCCCC1COCCC1OC(C)=O (stereo unspecified)
- odorant receptor agonist call (OR2T34 (Homo sapiens)): inactive
